# Reference: ChEMBL document CHEMBL1123879, “Synthesis and antiarrhythmic activity of novel 3-alkyl-1-[omega-[4-[(alkylsulfonyl)amino]phenyl]-omega- hydroxyalkyl]-1H-imidazolium salts and related compounds” (J Med Chem, 1987)
# Columns and labels:
# Canis familiaris [1] = experiment: In vivo intraduodenal activity in mongrel dogs was assessed by percent change in heart rate at active dose of 30 mg/kg, administered intradermally; assay type: functional, Canis lupus familiaris; details: in the assay text read “intraduodenally” for “intradermally”
# Outline: (§1)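 Healthy dogs (8–20 kg) of either sex, pentobarbital 30 mg/kg iv, ventilated, temperature held at 36 ± 0.5 °C. Compound given intraduodenally as suspension in 0.5% tragacanth. HR, BP and FRP measured at 45 min postdose; second dose if FRP/conduction change below 12%. Active dose means FRP change ≥ 12%; HR and BP given as % change, mean ± SEM.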
# Canis familiaris [2] = organism: Canis familiaris; experiment: Concentration that causes 20% increase in functional refractory period (FRP) was determined on isolated canine ventricular muscle fibers; NR = never reached; details: Canis lupus familiaris; Muscle tissue
# Outline: (§2)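 Canine right ventricular papillary muscle strips superfused with O2/CO2-gassed saline at 36 ± 0.5 °C. Bipolar electrogram recording. Stimulated at 4× diastolic threshold (2 ms pulses), equilibrated 60 min. FRP measured at 1000 ms cycle length by S2 after every tenth S1 at shortening intervals. Cumulative concentrations; one compound per strip, with vehicle controls. Readout is concentration giving a 20% FRP change, or maximal change; log mean with 90% CI when n > 2.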
# Canis familiaris [3] = organism: Canis familiaris; experiment: Concentration that causes 20% increase in ADP95 (action potential duration at 95% repolarization) was determined on isolated canine cardiac Purkinje fibers (0.01-10 uM concentration range); assay type: functional, Canis lupus familiaris, Purkinje fiber
# Outline: (§3)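 Canine cardiac Purkinje fibres in gassed physiological saline (95% O2–5% CO2, pH 7.35–7.40) at 36 ± 0.5 °C. Paced at 1.0 Hz with 2 ms pulses at twice diastolic threshold. Intracellular microelectrode recording after up to 1 h of stabilisation; 30 min exposure per concentration; one compound per fibre, with vehicle controls. Readout is concentration giving a 20% change in APD95, or maximal APD95 change; log mean with 90% CI when n > 2.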
# Canis familiaris [4] = experiment: In vivo intraduodenal activity in mongrel dogs was assessed by percent change in blood pressure at active dose of 30 mg/kg, administered intradermally; assay type: functional, Canis lupus familiaris, Artery; details: in the assay text read “intraduodenally” for “intradermally”; outline: as §1
# Canis familiaris [5] = organism: Canis familiaris; experiment: Maximum observed change in ADP95 from control value was determined in isolated canine cardiac uM; assay type: functional, Canis lupus familiaris; outline: as §3
# Canis familiaris [6] = organism: Canis familiaris; experiment: Maximum observed change in FRP from control was determined in isolated canine ventricular muscle fibers at a concentration of 100 uM; assay type: functional, Canis lupus familiaris, Muscle tissue; outline: as §2
# Canis familiaris [7] = experiment: In vivo antiarrhythmic efficacy in a programmed electrical stimulation (PES) model of mongrel dogs reported as number of animals effective at dose range of 0.3-30 mg/kg.; assay type: functional, Canis lupus familiaris, Heart
# Outline: (§4)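 Mongrel dogs (8–17 kg) with two-stage LAD occlusion 24 h earlier, anesthetized with thiopental 15 mg/kg and ventilated; open chest. PES induces SVT/VF; two control arrhythmias 30 min apart. Compound given as 10-min iv infusion, PES repeated 20 min later, dose escalated while still inducible; noninducibility counts as effective. HR and BP reported as % change at effective dose, mean ± SEM.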
# Canis familiaris [8] = experiment: In vivo antiarrhythmic efficacy in a programmed electrical stimulation (PES) model of mongrel dogs expressed as percent change in blood pressure at iv dose range of 0.1-10 mg/kg.; assay type: functional, Canis lupus familiaris; outline: as §4
# Canis familiaris [9] = organism: Canis familiaris; experiment: (§5) Concentration that causes 20% increase in functional refractory period (FRP) was determined on isolated canine ventricular muscle fibers; details: Canis lupus familiaris; Muscle tissue; outline: as §2
# Canis familiaris [10] = experiment: In vivo intraduodenal activity in mongrel dogs was assessed by % change in blood pressure (10 mg/kg administered intradermally); assay type: functional, Canis lupus familiaris, Artery; details: in the assay text read “intraduodenally” for “intradermally”; outline: as §1
# Canis familiaris [11] = experiment: In vivo intraduodenal activity in mongrel dogs was assessed by % change in heart rate (10 mg/kg administered intradermally); assay type: functional, Canis lupus familiaris; details: in the assay text read “intraduodenally” for “intradermally”; outline: as §1
# Canis familiaris [12] = experiment: In vivo antiarrhythmic efficacy in a programmed electrical stimulation (PES) model of mongrel dogs expressed as percent change in heart rate at iv dose range of 0.1-10 mg/kg.; assay type: functional, Canis lupus familiaris; outline: as §4
# Canis familiaris [13] = experiment: In vivo antiarrhythmic efficacy in a programmed electrical stimulation (PES) model of mongrel dogs reported as number of animals effective at dose range of 0.1-10 mg/kg.; assay type: functional, Canis lupus familiaris, Heart; outline: as §4
# Canis familiaris [14] = organism: Canis familiaris; experiment: Concentration that causes 20% increase in ADP95 (action potential duration at 95% repolarization) was determined on isolated canine cardiac Purkinje fibers at a dose range of 0.01-10 uM; assay type: functional, Canis lupus familiaris, Purkinje fiber; outline: as §3
# Canis familiaris [15] = experiment: In vivo antiarrhythmic efficacy in a programmed electrical stimulation (PES) model of mongrel dogs expressed as minimum effect dose (iv) at iv dose range of 0.1-10 mg/kg.; assay type: functional, Canis lupus familiaris, Heart; outline: as §4
# Canis familiaris [16] = organism: Canis familiaris; experiment: Maximum observed change in FRP from control was determined in isolated canine ventricular muscle fibers at a concentration of 10 uM; assay type: functional, Canis lupus familiaris, Muscle tissue; outline: as §2
# Canis familiaris [17] = organism: Canis familiaris; experiment: as §5; set-up: species or system Canis lupus familiaris, Muscle tissue; outline: as §2
# Canis familiaris [18] = organism: Canis familiaris; experiment: (§6) Concentration that causes 20% increase in ADP95 (action potential duration at 95% repolarization) was determined on isolated canine cardiac Purkinje fibers; assay type: functional, Canis lupus familiaris, Purkinje fiber; outline: as §3
# Canis familiaris [19] = organism: Canis familiaris; experiment: Maximum observed change in FRP from control was determined on isolated canine ventricular muscle fibers at a concentration of 100 uM; assay type: functional, Canis lupus familiaris, Muscle tissue; outline: as §2
# Canis familiaris [20] = experiment: In vivo antiarrhythmic efficacy in PES model of mongrel dogs expressed as percent change in blood pressure at iv dose range of 0.1-10 mg/kg.; assay type: functional, Canis lupus familiaris; details: in the assay text read “1.0-10 mg/kg” for “0.1-10 mg/kg”; outline: as §4
# Canis familiaris [21] = organism: Canis familiaris; experiment: as §6; assay type: functional; details: Canis lupus familiaris; Purkinje fiber; outline: as §3
# Canis familiaris [22] = experiment: In vivo antiarrhythmic efficacy in a programmed electrical stimulation (PES) model of mongrel dogs reported as number of animals effective at dose range of 0.1-30 mg/kg.; assay type: functional, Canis lupus familiaris, Heart; outline: as §4
# Canis familiaris [23] = experiment: In vivo antiarrhythmic efficacy in a PES model of mongrel dog expressed as percent change in heart rate at iv dose range of 0.1-30 mg/kg.; assay type: functional, Canis lupus familiaris; outline: as §4
# Canis familiaris [24] = organism: Canis familiaris; experiment: Concentration that causes 20% increase in functional refractory period (FRP) was determined on isolated canine ventricular muscle fibers;range is 3.7-162; set-up: species or system Canis lupus familiaris, Muscle tissue; outline: as §2
# Canis familiaris [25] = experiment: In vivo antiarrhythmic efficacy in a PES model of mongrel dog expressed as percent change in blood pressure at iv dose range of 0.1-30 mg/kg.; assay type: functional, Canis lupus familiaris; outline: as §4
# Canis familiaris [26] = organism: Canis familiaris; experiment: Concentration that causes 20% increase in ADP95 (action potential duration at 95% repolarization) was determined on isolated canine cardiac Purkinje fibers;range is 11.2-18.6; assay type: functional, Canis lupus familiaris, Purkinje fiber; outline: as §3
# Canis familiaris [27] = experiment: In vivo intraduodenal activity in mongrel dogs was assessed by percent change in heart rate at active dose of 10 mg/kg, administered intradermally; assay type: functional, Canis lupus familiaris; details: in the assay text read “intraduodenally” for “intradermally”; outline: as §1
# Canis familiaris [28] = experiment: In vivo intraduodenal activity in mongrel dogs was assessed by percent change in blood pressure at active dose of 10 mg/kg, administered intradermally; assay type: functional, Canis lupus familiaris, Artery; details: in the assay text read “intraduodenally” for “intradermally”; outline: as §1
# Canis familiaris [29] = experiment: In vivo antiarrhythmic efficacy in a programmed electrical stimulation (PES) model of mongrel dogs expressed as minimum effect dose (iv) at iv dose range of 0.1-30 mg/kg.; assay type: functional, Canis lupus familiaris, Heart; outline: as §4
# Canis familiaris [30] = organism: Canis familiaris; experiment: Concentration that causes 20% increase in ADP95 (action potential duration at 95% repolarization) was determined on isolated canine cardiac Purkinje fibers at a concentration range 0.01-10 uM; assay type: functional, Canis lupus familiaris, Purkinje fiber; outline: as §3
# [31] = target: Adrenergic receptor beta (Canis familiaris); experiment: Concentration effective against displacing [3H]dihydroalprenolol from beta adrenergic receptor from canine ventricular tissue
# Canis familiaris [32] = experiment: In vivo antiarrhythmic efficacy in a programmed electrical stimulation (PES) model of mongrel dogs expressed as percent change in blood pressure at iv dose range of 0.3-10 mg/kg.; assay type: functional, Canis lupus familiaris; outline: as §4
# Canis familiaris [33] = experiment: In vivo antiarrhythmic efficacy in a programmed electrical stimulation (PES) model of mongrel dogs expressed as percent change in heart rate at iv dose range of 0.3-10 mg/kg.; assay type: functional, Canis lupus familiaris; outline: as §4
# Canis familiaris [34] = experiment: In vivo antiarrhythmic efficacy in a programmed electrical stimulation (PES) model of mongrel dogs reported as number of animals effective at dose range of 0.3-10 mg/kg.; assay type: functional, Canis lupus familiaris, Heart; outline: as §4
# Canis familiaris [35] = experiment: In vivo antiarrhythmic efficacy in a programmed electrical stimulation (PES) model of mongrel dogs expressed as minimum effect dose (iv) at iv dose range of 0.3-10 mg/kg.; assay type: functional, Canis lupus familiaris, Heart; outline: as §4
structure (smiles),measurement,setting,value
C[n+]1ccn(CC(=O)c2ccc(NS(C)(=O)=O)cc2)c1.[Cl-],Heart rate,Canis familiaris [1],-19%
same,Activity,Canis familiaris [2],Not recorded
same,Activity,Canis familiaris [3],2.3 µM
same,Blood pressure,Canis familiaris [4],3%
same,Max delta APD95,Canis familiaris [5],38%
same,Max delta FRP,Canis familiaris [6],15%
same,No. effective,Canis familiaris [7],0
CCCCCCC[N+](CC)(CC)CCCCc1ccc(Cl)cc1.O=P([O-])(O)O [CLOFILIUM PHOSPHATE],Blood pressure,Canis familiaris [8],2%
same,Activity,Canis familiaris [9],Not recorded
same,Blood pressure,Canis familiaris [10],-4%
same,Heart rate,Canis familiaris [11],-18%
same,Heart rate,Canis familiaris [12],-12%
same,No. effective,Canis familiaris [13],7
same,Activity,Canis familiaris [14],0.26 µM
same,Min effective dose,Canis familiaris [15],0.63
same,Max delta APD95,Canis familiaris [5],39%
same,Max delta FRP,Canis familiaris [6],7%
Cc1n(CC(O)c2ccc(NS(C)(=O)=O)cc2)cc[n+]1C.[Cl-] (stereo not given),Max delta FRP,Canis familiaris [16],44%
same,Blood pressure,Canis familiaris [10],3%
same,Heart rate,Canis familiaris [11],-20%
same,Activity,Canis familiaris [17],0.2 µM
same,Activity,Canis familiaris [18],0.8 µM
same,Max delta FRP,Canis familiaris [19],56%
same,Max delta APD95,Canis familiaris [5],51%
same,No. effective,Canis familiaris [7],0
C[n+]1ccn(CCc2ccc(NS(C)(=O)=O)cc2)c1.[I-],Heart rate,Canis familiaris [1],-13%
same,Blood pressure,Canis familiaris [4],3%
same,No. effective,Canis familiaris [13],2
same,Activity,Canis familiaris [17],10 µM
same,Activity,Canis familiaris [18],2.6 µM
same,Blood pressure,Canis familiaris [20],13%
same,Min effective dose,Canis familiaris [15],6.5
same,Max delta APD95,Canis familiaris [5],45%
same,Max delta FRP,Canis familiaris [6],24%
Cc1c(C)[n+](C)c(C)n1CC(O)c1ccc(NS(C)(=O)=O)cc1.[Cl-] (stereo not given),Blood pressure,Canis familiaris [10],19%
same,Activity,Canis familiaris [21],Not recorded
same,Heart rate,Canis familiaris [11],-12%
same,Activity,Canis familiaris [17],2.5 µM
same,Max delta APD95,Canis familiaris [5],13%
same,Max delta FRP,Canis familiaris [6],29%
CC(C)NCC(O)c1ccc(NS(C)(=O)=O)cc1.Cl (stereo not given) [SOTALOL HYDROCHLORIDE],No. of animals,Canis familiaris [22],3
same,Change,Canis familiaris [23],-23%
same,Activity,Canis familiaris [24],24.7 µM
same,Change,Canis familiaris [25],-23%
same,Activity,Canis familiaris [26],14.4 µM
same,Change,Canis familiaris [27],-11%
same,Change,Canis familiaris [28],8%
same,Max delta APD95,Canis familiaris [5],48%
same,Max delta FRP,Canis familiaris [6],23%
same,Mean effective dose,Canis familiaris [29],1.4
CCCCCCC[n+]1ccn(CC(=O)c2ccc(NS(C)(=O)=O)cc2)c1.[Br-],Activity,Canis familiaris [9],Not recorded
same,Activity,Canis familiaris [30],9 µM
same,Max delta APD95,Canis familiaris [5],21%
same,Max delta FRP,Canis familiaris [6],14%
C[n+]1ccn(CC(O)c2ccc(NS(C)(=O)=O)cc2)c1.[Cl-] (stereo not given),IC50,[31],2.35 mM
same,Blood pressure,Canis familiaris [32],0%
same,Heart rate,Canis familiaris [33],-23%
same,Blood pressure,Canis familiaris [10],5%
same,Heart rate,Canis familiaris [11],-10%
same,Activity,Canis familiaris [17],5.9 µM
same,Activity,Canis familiaris [18],1.6 µM
same,No. effective,Canis familiaris [34],2
same,Max delta APD95,Canis familiaris [5],50%
same,Min effective dose,Canis familiaris [35],6.5
same,Max delta FRP,Canis familiaris [6],31%
